Results reported in ChEMBL document CHEMBL4396873, “Discovery of Potent, Selective, and Short-Acting Peptidic V2 Receptor Agonists” (J Med Chem, 2019).
Active and inactive are the calls of the source. The rule behind the calls is not given here. Numbered stars: 1 amine (or outer) side, 2 acyl side, 3 side chain; on linkers, the order of the positions; unused ones are H or OH. Bridge positions count the residues as written; N and C are the ends. Square brackets hold non-standard residues; d marks the D form. Peptide text beside a SMILES is read from it. * marks the point of attachment. Phe(4-Cl) = N[C@@H](Cc1ccc(Cl)cc1)C(=O)O; Phe(4-Et) = CCc1ccc(C[C@H](N)C(=O)O)cc1; 2Thi = N[C@@H](Cc1cccs1)C(=O)O; X4 = N=C(N)NCCC[C@@H](CO)N*; X2 = N=C(N)NCCC[C@H](CO)N*; hCys = N[C@@H](CCS)C(=O)O; X1 = O=C(CCC[*:2])[*:1]; X3 = O=C(CC[*:2])[*:1]; NEt2 = CCN(CC)*

How the values were obtained:
Vasopressin V2 receptor [1] = target: Vasopressin V2 receptor (Homo sapiens, UniProt P30518); test: Agonist activity at recombinant human V2 receptor expressed in HEK293 cells measured after 5 hrs by cAMP response element driven luciferase reporter gene assay; assay type: functional, cell-based
Chain of Vasopressin V2 receptor (Homo sapiens, UniProt P30518) (P30518 whole entry): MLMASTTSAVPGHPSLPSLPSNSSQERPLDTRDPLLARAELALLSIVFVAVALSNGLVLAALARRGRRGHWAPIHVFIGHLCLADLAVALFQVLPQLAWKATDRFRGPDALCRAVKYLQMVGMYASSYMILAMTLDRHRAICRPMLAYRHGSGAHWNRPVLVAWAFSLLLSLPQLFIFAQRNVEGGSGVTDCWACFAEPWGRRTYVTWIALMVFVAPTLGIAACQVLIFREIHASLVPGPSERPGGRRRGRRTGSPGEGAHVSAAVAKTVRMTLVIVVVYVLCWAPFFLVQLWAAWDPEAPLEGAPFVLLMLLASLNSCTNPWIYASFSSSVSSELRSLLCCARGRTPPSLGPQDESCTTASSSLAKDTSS

Vasopressin V1a receptor = Vasopressin V1a receptor (Homo sapiens, UniProt P37288); test: Agonist activity at recombinant human V1a receptor expressed in HEK293 cells up to 1000 nM measured after 5 hrs by luciferase reporter gene assay; assay type: cell-based; details: hek293, 5 h
Chain of Vasopressin V1a receptor (P37288 whole entry): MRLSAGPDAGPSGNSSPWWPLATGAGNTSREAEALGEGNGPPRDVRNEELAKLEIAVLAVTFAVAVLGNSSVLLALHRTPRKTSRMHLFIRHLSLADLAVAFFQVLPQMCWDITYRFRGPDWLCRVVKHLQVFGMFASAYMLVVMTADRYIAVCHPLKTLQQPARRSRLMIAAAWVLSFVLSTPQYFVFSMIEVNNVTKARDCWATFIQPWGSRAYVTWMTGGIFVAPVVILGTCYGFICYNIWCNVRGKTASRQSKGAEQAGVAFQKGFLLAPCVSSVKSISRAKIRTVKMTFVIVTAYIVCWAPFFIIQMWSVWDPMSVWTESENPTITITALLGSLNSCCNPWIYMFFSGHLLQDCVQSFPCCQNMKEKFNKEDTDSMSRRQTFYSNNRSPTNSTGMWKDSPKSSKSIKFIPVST

[2] = Clearance in Sprague-Dawley rat at 0.1 mg/kg, iv administered as cassette dose by LC-MS/MS analysis; assay type: ADME, organism-based; details: in vivo
[3] = Non-renal clearance in nephrectomized Sprague-Dawley rat at 0.1 mg/kg, iv administered as cassette dose by LC-MS/MS analysis; assay type: ADME, organism-based; details: in vivo
[4] = Protein binding in rat plasma at 200 to 1000 ng/ml measured after 15 mins by UC-LC/MS/MS analysis; assay type: ADME, cell-free; details: read-out: PPB (converted)
Summary of the method: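 Peptide spiked into rat plasma to final 200-1000 ng/mL, incubated 15 min at 37 °C, ultracentrifuged at 773,000 xg for 30 min at 37 °C; middle-layer sample quantified by LC/MS/MS; binding (%) = (Ci − Cm)/Ci × 100; quadruplicate.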

[5] = target: T1, Oxytocin receptor (Homo sapiens) (UniProt P30559); test: Agonist activity at human OTR stably expressed in CHOK1 cells up to 10000 nM by NFAT-luciferase reporter gene assay; assay type: cell-based
T1 sequence (whole entry): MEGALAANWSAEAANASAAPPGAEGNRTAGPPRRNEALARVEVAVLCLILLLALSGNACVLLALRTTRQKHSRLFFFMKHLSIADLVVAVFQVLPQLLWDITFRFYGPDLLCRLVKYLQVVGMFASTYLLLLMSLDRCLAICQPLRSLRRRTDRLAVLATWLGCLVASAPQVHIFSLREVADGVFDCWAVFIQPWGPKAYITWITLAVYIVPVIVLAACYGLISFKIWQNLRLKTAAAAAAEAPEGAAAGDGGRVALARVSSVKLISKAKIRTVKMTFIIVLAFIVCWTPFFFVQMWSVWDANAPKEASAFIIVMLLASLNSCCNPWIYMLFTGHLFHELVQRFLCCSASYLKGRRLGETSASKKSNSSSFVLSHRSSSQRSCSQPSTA

Oxytocin receptor = target: T2, Oxytocin receptor (Homo sapiens, UniProt P30559); test: Agonist activity at human OTR stably expressed in CHOK1 cells by NFAT-luciferase reporter gene assay; assay type: cell-based
T2 sequence (P30559 whole entry): T1 sequence (whole entry)

Vasopressin V2 receptor [6] = target: Vasopressin V2 receptor (Rattus norvegicus, UniProt Q00788); test: Agonist activity at recombinant rat V2 receptor expressed in HEK293 cells measured after 5 hrs by cAMP response element driven luciferase reporter gene assay; assay type: functional, cell-based
Chain of Vasopressin V2 receptor (Rattus norvegicus, UniProt Q00788) (Q00788 whole entry): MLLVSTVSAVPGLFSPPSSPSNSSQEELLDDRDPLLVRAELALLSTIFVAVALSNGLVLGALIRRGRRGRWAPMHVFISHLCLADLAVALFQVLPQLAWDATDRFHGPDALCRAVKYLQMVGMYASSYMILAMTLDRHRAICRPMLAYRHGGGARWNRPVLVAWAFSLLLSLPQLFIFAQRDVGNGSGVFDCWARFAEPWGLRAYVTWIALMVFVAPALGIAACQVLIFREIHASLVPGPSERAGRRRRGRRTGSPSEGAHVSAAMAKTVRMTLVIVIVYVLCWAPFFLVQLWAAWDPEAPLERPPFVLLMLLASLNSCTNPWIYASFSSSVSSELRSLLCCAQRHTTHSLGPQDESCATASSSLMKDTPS

[7] = target: Vasopressin V2 receptor (Rattus norvegicus) (UniProt Q00788); test: Agonist activity at recombinant rat V2 receptor expressed in HEK293 cells measured after 5 hrs by cAMP response element driven luciferase reporter gene assay relative to control; assay type: functional, cell-based
Chain of Vasopressin V2 receptor (Rattus norvegicus) (Q00788 whole entry): as above

[8] = Elimination half life in Sprague-Dawley rat at 0.1 mg/kg, iv administered as cassette dose by LC-MS/MS analysis; assay type: ADME, organism-based; details: in vivo, read-out: beta t1/2
Rattus norvegicus [9] = test: Antidiuretic activity in hydrated-euvolemic Sprague-Dawley rat assessed as suppression of urine output administered as iv infusion for 180 mins measured during compound dosing; assay type: functional, organism-based
Rattus norvegicus [10] = test: Antidiuretic activity in hydrated-euvolemic Sprague-Dawley rat assessed as effective plasma concentration causing half-maximal suppression of urine output administered as iv infusion for 180 mins measured during compound dosing; assay type: functional, organism-based; details: 3 h
Rattus norvegicus [11] = test: Antidiuretic activity in hydrated-euvolemic Sprague-Dawley rat assessed as suppression of urine output by measuring cumulative urine weight administered as iv infusion for 180 mins measured during compound dosing; assay type: functional
Rattus norvegicus [12] = test: Antidiuretic activity in hydrated-euvolemic Sprague-Dawley rat assessed as suppression of urine output by measuring cumulative urine weight at 30 to 100 pM administered as iv infusion for 180 mins measured up to 300 mins; assay type: functional
Rattus norvegicus [13] = test: Antidiuretic activity in hydrated-euvolemic Sprague-Dawley rat assessed as suppression of urine output at MED administered as iv infusion for 180 mins measured during compound dosing relative to control; assay type: functional
[14] = Half life in iv dosed Sprague-Dawley rat by LC-MS/MS analysis; assay type: ADME, organism-based; details: in vivo
Rattus norvegicus [15] = test: Antidiuretic activity in hydrated-euvolemic Sprague-Dawley rat assessed as suppression of urine output at 30 to 100 pM administered as iv infusion for 180 mins measured after 1 hr; assay type: functional, organism-based

| SMILES | EC50 (Vasopressin V2 receptor [1]) [nM] | Activity (Vasopressin V1a receptor) | clearance [2] [mL/min/kg] | CL [3] [%] | fraction unbound at […] [4] | Activity [5] | EC50 (Oxytocin receptor) [nM] | EC50 (Vasopressin V2 receptor [6]) [nM] | Efficacy [7] [%] | half-life [8] [min] | Activity (Rattus norvegicus [9]) | EC50 (Rattus norvegicus [10]) [nM] | Activity (Rattus norvegicus [11]) [g] | Activity (Rattus norvegicus [12]) [g] | Activity (Rattus norvegicus [13]) [%] | half-life [14] [min] | Activity (Rattus norvegicus [15]) |
| --- | --- | --- | --- | --- | --- | --- | --- | --- | --- | --- | --- | --- | --- | --- | --- | --- | --- |
| CC(C)[C@@H]1NC(=O)[C@H](Cc2cccs2)NC(=O)[C@H](Cc2ccc(O)cc2)NC(=O)CCCSC[C@@H](C(=O)N2CCC[C@H]2C(=O)N[C@H](CCCNC(=N)N)C(=O)NCc2ccccc2)NC(=O)[C@H](CC(N)=O)NC1=O | 0.26 | Not Active | 14 | 71 | 0.55 | inactive | – | – | – | – | – | – | – | – | – | – | – |
| CC(C)[C@@H]1NC(=O)[C@H](Cc2cccs2)NC(=O)[C@H](Cc2ccc(Cl)cc2)NC(=O)CCCSC[C@@H](C(=O)N2CCC[C@H]2C(=O)N[C@@H](CO)CCCNC(=N)N)NC(=O)[C@H](CC(N)=O)NC1=O ([Phe(4-Cl)][2Thi]VNCP-X2; linker N-5 via X1) | – | Not Active | 4 | – | 0.2 | – | > 10000 | – | – | – | – | – | – | – | – | – | – |
| CCN(CC)C(=O)[C@@H](CCCNC(=N)N)NC(=O)[C@@H]1CCCN1C(=O)[C@@H]1CSCCCC(=O)N[C@@H](Cc2ccc(Cl)cc2)C(=O)N[C@@H](Cc2cccs2)C(=O)N[C@@H](C(C)C)C(=O)N[C@@H](CC(N)=O)C(=O)N1 ([Phe(4-Cl)][2Thi]VNCP[dR]-NEt2; linker N-5 via X1) | – | Not Active | 42 | 60 | 0.08 | inactive | – | 0.05 | 91 | 6.4 | Dose-dependent effect | 0.00043 | 5 | 1 | 80 | 12 | inactive |
| CC(C)[C@@H]1NC(=O)[C@H](Cc2cccs2)NC(=O)[C@H](Cc2ccc(O)cc2)NC(=O)CCCSC[C@@H](C(=O)N2CCC[C@H]2C(=O)N[C@H](CO)CCCNC(=N)N)NC(=O)[C@H](CC(N)=O)NC1=O (Y[2Thi]VNCP-X4; linker N-5 via X1) | 0.1 | Not Active | 8.1 | – | 0.85 | – | 230 | – | – | – | – | – | – | – | – | – | – |
| CCc1ccc(C[C@@H]2NC(=O)CCCSC[C@@H](C(=O)N3CCC[C@H]3C(=O)N[C@@H](CO)CCCNC(=N)N)NC(=O)[C@H](CC(N)=O)NC(=O)[C@H](C(C)C)NC(=O)[C@H](Cc3cccs3)NC2=O)cc1 ([Phe(4-Et)][2Thi]VNCP-X2; linker N-5 via X1) | 0.35 | Not Active | 9.4 | 80 | 0.16 | – | > 10000 | – | – | – | – | – | – | – | – | – | – |
| CC(C)[C@@H]1NC(=O)[C@H](Cc2cccs2)NC(=O)[C@H](Cc2ccc(Cl)cc2)NC(=O)CCSCC[C@@H](C(=O)N2CCC[C@H]2C(=O)N[C@@H](CO)CCCNC(=N)N)NC(=O)[C@H](CC(N)=O)NC1=O ([Phe(4-Cl)][2Thi]VN[hCys]P-X2; linker N-5 via X3) | – | Not Active | 2.8 | 66 | 0.11 | – | > 10000 | – | – | – | – | – | – | – | – | – | – |
| CC(C)[C@@H]1NC(=O)[C@H](Cc2cccs2)NC(=O)[C@H](Cc2ccc(O)cc2)NC(=O)CCSCC[C@@H](C(=O)N2CCC[C@H]2C(=O)N[C@@H](CO)CCCNC(=N)N)NC(=O)[C@H](CC(N)=O)NC1=O (Y[2Thi]VN[hCys]P-X2; linker N-5 via X3) | 0.08 | Not Active | 6.9 | – | 0.74 | – | 160 | – | – | – | – | – | – | – | – | – | – |
| CC(C)[C@@H]1NC(=O)[C@H](Cc2ccc(F)cc2)NC(=O)[C@H](Cc2ccc(Cl)cc2)NC(=O)CCCSC[C@@H](C(=O)N2CSC[C@H]2C(=O)N[C@H](CCCNC(=N)N)C(=O)NCCc2cccs2)NC(=O)[C@H](CC(N)=O)NC1=O | 0.3 | Not Active | 27 | 100 | 0.04 | inactive | – | – | – | – | – | – | – | – | – | – | – |
